Assay results reported in ChEMBL document CHEMBL4513216, “Probing the Open Global Health Chemical Diversity Library for Multistage-Active Starting Points for Next-Generation Antimalarials” (ACS Infect Dis, 2020).

Assay: Toxicity liver stage against HepG2, at 10uM
Format: cell-based
Design: test concentration 10 uM, cell line HepG2-A16-CD81EGFP
Settings: human, HepG2-A16-CD81EGFP cells; read-out: INHIBITION
Procedure, shortened: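 Uninfected HepG2-A16-CD81EGFP cells, 3 × 10^3 per well, 1536-well, plated on prespotted compound at 10 μM final, parasite-free screening media added to match infected plates; puromycin 10 μM positive, DMSO 0.5% negative; run in parallel with 48 h PbLuc assay at 37 °C, 5% CO2; viability by CellTiter-Glo luminescence, normalized to controls.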

| Compound | cytotoxicity at 10 µM |
| --- | --- |
| CCc1nc(NC(=O)NCCc2scnc2C)nn1C | 0.102% |
| O=C1C(NCc2ccccc2O)CCN1Cc1ccccc1 (stereo not given) | -9.11% |
| Cc1cnn(CCC(=O)N2CCCC(c3cc(C)[nH]n3)C2)c1 (stereo not given) | -23.6% |
| O=c1c2ccccc2nnn1CN(CC1CCOC1)C1CC1 (stereo not given) | -0.543% |
| NCC1Cc2cc(-c3cncc(C(=O)N4CCOCC4)n3)cc(Cl)c2O1 (stereo not given) | -42.8% |
| O=C(NCc1ccccn1)[C@@H]1COC[C@H]2CN(c3ncccn3)C[C@H]21 | 7.31% |
| COCCCNC(=O)c1cn(C(C)(C)C)c2ncccc12 | 0.0915% |
| CN1CCOC(C(=O)Nc2ccc3c(c2)nc(C(C)(C)C)n3C)C1 (stereo not given) | -1.8% |
| c1coc(-c2nnc(CN(Cc3cccs3)CC3CCCO3)o2)c1 (stereo not given) | 5.79% |
| Cc1ccc(-c2nc(CC(=O)N3CCN(c4cnccn4)CC3)cs2)o1 | -13% |
| Cc1cc(C)n2nc(C(=O)N3CCCC4(CNC(=O)O4)C3)cc2n1 (stereo not given) | 9.48% |
| Cc1ccc2c(C(=O)N(C)C)cc(-c3cnn(CCO)c3)nc2c1C | 3.69% |
| CC(=O)N1CC[C@H](c2nc3cc(C)ccc3o2)C1 | -4.13% |
| COc1nc2c(cc1C(=O)N1C[C@H](N)C[C@H]1C(=O)NC(C)C)CCC2 | -9.49% |
| CCc1ncc(C(=O)NCCN(C)S(C)(=O)=O)cn1 | 4.03% |
| CN(C)CCOCC1CN(Cc2cccc(F)c2)Cc2nccn2C1 (stereo not given) | -131% |
| O=c1[nH]cccc1-c1nccc(C2(c3ccccc3Cl)CCNCC2)n1 | -6.27% |
| Cc1ccc(S(=O)(=O)N2C[C@@H]3CCN[C@@H]3C2)cc1 | 2.94% |
| CCOCCC(=O)NC(Cc1ccc(C)cc1)c1ccccn1 (stereo not given) | -1.55% |
| CN(Cc1ccccc1)CC(O)Cn1cnc2c(Cl)cc(Cl)cc2c1=O (stereo not given) | -2.34% |
| Cc1cccc(CN2CCC3(CCCN(C(=O)c4ccsc4)C3)C2=O)n1 (stereo not given) | -1.14% |
| NC(=O)Cn1nc(-c2ccccc2F)ccc1=O | -7.69% |
| CC(C(=O)NCC(C)(C)c1ccc(Br)cc1)n1cncn1 (stereo not given) | 1.73% |
| COCCC1(C(=O)O)CCCN(CCOCc2ccccc2)C1 (stereo not given) | -12.3% |
| COc1c(C)cc(CNCc2ccnc(N3CCOCC3)c2)cc1C | 11.9% |
| COc1ccc(Cc2ncc3c(n2)CN(C(=O)CN(C)C)C3)cc1 | -1.28% |
| Cc1ccc(NC(C)C(=O)N(C)Cc2cccc(F)c2)cc1C(N)=O (stereo not given) | 11.4% |

| Compound | cytotoxicity at 10 µM |
| --- | --- |
| Cc1nc2c(c(NCc3ccccc3)n1)CCN(C(=O)C1CCC1)CC2 | 14.3% |
| Cc1csc(C2(NC(=O)NCCN3CCOCC3)CCCC2)n1 | -3.55% |
| COCC(C)NC(=O)c1cn(C(C)C)cc2c(=O)[nH]nc1-2 (stereo not given) | -12.6% |
| O=C(O)[C@]12CCCN(Cc3cccnc3)[C@@H]1CCN(c1cnccn1)C2 | 4.63% |
| O=C(Nc1c(N2CCCC2)cccc1N1CCCC1)c1cnccn1 | -50.9% |
| CCN(CC)Cc1ccccc1NC(=O)N(C)Cc1ccc(OC)cc1 | 10.7% |
| CCC(=O)N1CCC(NC(=O)c2cccc(-n3ccnc3)c2)C1 (stereo not given) | 8.96% |
| O[C@H]1[C@H](n2cc(-c3ccccn3)nn2)c2ccccc2C12CCNCC2 | -11.5% |
| CC(C)OCCN(C)CC(c1cccs1)N1CCOCC1 (stereo not given) | -4.34% |
| O=C([C@@H]1CCO[C@@H]2CCN(Cc3ccco3)C[C@H]21)N1CCCCO1 | 9.76% |
| Cn1cnc2c1C(COCC1CC1)CN(C(=O)Cc1ccsc1)C2 (stereo not given) | -2.67% |
| Cc1cnc(C)c(N2CCC(c3nnc(CN(C)C)n3C3CC3)CC2)n1 | -0.918% |
| Cc1ccc(S(=O)(=O)Nc2ccc(N3CCSCC3)c(C(=O)O)c2)s1 | 3.54% |
| Cc1noc(C)c1CSCc1nc(N)c2ccccc2n1 | 5.15% |
| CN1CCCN(c2nccc(-c3cc(C(=O)O)ccn3)n2)CC1 | 13.1% |
| Cc1cc(C)c(C)c(OCCCNC(=O)NC(C)c2nncn2C)c1 (stereo not given) | -12.3% |
| Cn1cc(C(=O)NC[C@H]2OC[C@@H]3CCN(C4CCOCC4)C[C@@H]32)cn1 | 8.01% |
| Cn1ncc2c(N3CC(N4CCCCC4)C3)nc(C3CCCC3)nc21 | -5.07% |
| N#CCCNC(=O)CSc1cc(F)ccc1F | -3.74% |
| CC(C)=CCN1C(=O)[C@@H]2CC[C@H]1CN(c1ncccc1F)C2 | 9.72% |
| O=C(O)CCC(=O)N1CCC(c2noc3cc(F)ccc23)CC1 | -14.8% |
| CCn1ccc(C(=O)NCCCN2CCOCC2)n1 | -7.9% |
| O=S1(=O)NC(C2CCN(Cc3ccccn3)CC2)Nc2ccccc21 (stereo not given) | -33.6% |
| Cn1cc(CCNC(=O)NC2CCS(=O)(=O)C2)cn1 (stereo not given) | -12.9% |
| Cc1nn(C2CCCC2)c2nc(C(C)(C)CN3CCN(C)CC3)[nH]c12 | -6.61% |
| O=C(c1ccnnc1)N1CCC2(CC1)CCN(C(=O)c1cccnc1)C2 | -97.8% |
| Cc1cc(C)c(C(=O)N2CCOC(CCN(C)C)C2)o1 (stereo not given) | -1.92% |

| Compound | cytotoxicity at 10 µM |
| --- | --- |
| Cc1cnc(C)c(N2C[C@H]3OC(=O)N(C4CCCC4)[C@H]3C2)n1 | 12.5% |
| CCOc1ccc(C2SCC(=O)Nc3c2c(=O)[nH]n3C(CC)CC)cc1 (stereo not given) | 6.5% |
| O=C1CCC2(CCOC2)CN1Cc1nncn1CCc1ccccc1 (stereo not given) | -0.506% |
| COCCN1CCOCC12CCN(C(=O)c1cccnc1)CC2 | -73.1% |
| Cn1ccc(CN2CCCC(CNS(C)(=O)=O)C2)cc1=O (stereo not given) | 9.31% |
| COc1cccc(CNc2c(O)c(=O)c2=O)c1 | 5.78% |
| CCc1c(C(=O)N2CC(C)OC(C)(C)C2)cnn1-c1ccccn1 (stereo not given) | -2.51% |
| CCOC(=O)CN1C(=O)CN(S(C)(=O)=O)CCC(OC)c2ccccc21 (stereo not given) | 1.5% |
| Cc1cc(CNC(=O)CN2CCCC(Cn3cncn3)C2)ccc1F (stereo not given) | -9.92% |
| COCCNC(=O)[C@H]1CC[C@@H]2[C@@H](CCN2c2ncc(F)cn2)O1 | -2.25% |
| CC(C)NC(=O)C1CCC2(CCN(c3ncccn3)CC2)CO1 (stereo not given) | 0.442% |
| Cc1cn2c(=O)c(-c3ccnc(N(C)C4CCCCC4)n3)cnc2s1 | 9.49% |
| Cn1ccc(C(=O)N2CCCC(Cc3cccc4ncccc34)C2)n1 (stereo not given) | 22.1% |
| O=C(NC1CCCC1)c1ccc(COCC(F)(F)F)o1 | 10.6% |
| Cc1ncc2c(n1)CN(Cc1nc(C)c(C)o1)CC2 | -4.32% |
| Cc1nccc(CNC(=O)NCC(C)Oc2ccccc2F)n1 (stereo not given) | -13.2% |
| CN1CCCC2(CC1)CCN(C(=O)CCc1ccccc1F)CC2 | -5.95% |
| CN(CCC1CCOCC1)[C@@H]1c2ccccc2C2(CCNCC2)[C@H]1O | -3.23% |
| Cn1cncc1CN1CCCC1c1cncc(Oc2ccc(F)cc2)n1 (stereo not given) | -17.3% |
| CSCCc1n[nH]c2c1CN(S(=O)(=O)c1c(C)nn(C)c1C)CC2 | 7.66% |
| CC(C)N(C)S(=O)(=O)N1CCCC1C(=O)N1CCSCC1 (stereo not given) | -16.5% |
| O=C(c1ccc[nH]1)N1CCC2(CC1)CC(Oc1cccnc1)CO2 (stereo not given) | -7.69% |
| COCCO[C@H]1CCN(C(=O)c2cnccn2)[C@H]1Cc1ccncc1 | -70.3% |
| CCc1cc(CNC(=O)N(C2CC2)C(C)c2ccco2)[nH]n1 (stereo not given) | 4.18% |
| O=C(CCc1c(F)cccc1F)N1CCCCC1Cn1cccn1 (stereo not given) | -11.1% |
| COCCNC(=O)c1ccc2c(=O)n3c(nc2c1)CCCCCC3 | -46.3% |
